{"source": "ChEMBL document CHEMBL1156469", "about": "(2007)", "key": {"[1]": {"assay": "Reversal of increase in BMP2 expression in mouse MC3T3-E1 cells expressing small interfering RNA for FOXA1 protein at 1 uM by Western blot", "format": "functional, cell-based"}, "[2]": {"assay": "Reversal of increase in BMP2 expression in mouse MC3T3-E1 cells expressing pBMP2/mSp1 mutant at 1 uM after 4 hrs by luciferase method", "format": "functional, cell-based"}, "[3]": {"biological_target": "T1, Alkaline phosphatase (Mus musculus) (UniProt Q9EQ79)", "T1 sequence (whole entry)": "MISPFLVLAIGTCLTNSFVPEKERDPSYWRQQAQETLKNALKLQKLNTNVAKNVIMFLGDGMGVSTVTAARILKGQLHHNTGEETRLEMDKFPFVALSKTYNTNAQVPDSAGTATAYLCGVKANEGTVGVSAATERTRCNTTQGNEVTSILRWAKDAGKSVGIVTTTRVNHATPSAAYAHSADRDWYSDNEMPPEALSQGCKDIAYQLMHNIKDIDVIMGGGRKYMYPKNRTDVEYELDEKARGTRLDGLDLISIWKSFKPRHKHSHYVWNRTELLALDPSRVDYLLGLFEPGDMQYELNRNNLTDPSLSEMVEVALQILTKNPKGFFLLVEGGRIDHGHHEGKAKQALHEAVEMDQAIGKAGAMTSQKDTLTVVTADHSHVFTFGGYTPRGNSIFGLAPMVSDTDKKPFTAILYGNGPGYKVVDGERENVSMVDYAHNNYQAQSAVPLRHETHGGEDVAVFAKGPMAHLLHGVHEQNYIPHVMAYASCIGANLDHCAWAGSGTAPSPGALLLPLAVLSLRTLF", "assay": "Inhibition of induction of ALP activity in mouse MC3T3-E1 cells at 1 uM after 48 hrs in presence of noggin", "format": "cell-based"}, "[4]": {"tested_on": "Osteoblast", "assay": "Effect on matrix metalloprotease 13 gene expression in rat primary osteoblast cells assessed as expression ratio of treated to untreated control by microarray analysis", "format": "functional", "how_it_was_run": "(§1)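 Resveratrol-treated and vehicle-treated primary osteoblasts were profiled on a mouse osteogenesis-focused cDNA array (GEArray Q series) built to track gene expression during osteogenic differentiation. Each gene's signal in treated cells was expressed as a ratio to untreated control.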"}, "[5]": {"tested_on": "Osteoblast", "assay": "Inhibition of antiapoptotic activity in rat primary osteoblast cells at 1 uM after 48 hrs in presence of BMP2-specific neutralizing antibody", "format": "functional, cell-based"}, "[6]": {"tested_on": "Osteoblast", "assay": "Effect on twist gene homolog 1 gene expression in rat primary osteoblast cells assessed as expression ratio of treated to untreated control by microarray analysis", "format": "functional", "how_it_was_run": "(§2)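 GEArray Q series Mouse Osteogenesis cDNA array profiling osteogenic-differentiation genes in treated versus vehicle-treated primary osteoblasts.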"}, "[7]": {"tested_on": "MDA-MB-231", "assay": "Induction of FOXO3a nuclear accumulation in human MDA-MB-231 cells FOXO3a-specific small interfering RNA xenografted in nude mice at 10 mg/kg for 2 days", "format": "functional, organism-based", "set-up": "dose 10 mg/kg"}, "[8]": {"tested_on": "MC3T3-E1", "assay": "Increase in osteocalcin mRNA levels in mouse MC3T3-E1 cells at 1 uM after 72 hrs by RT-PCR", "format": "functional, cell-based", "how_it_was_run": "(§3)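 Cells treated with 1 μm for 72 h; osteocalcin and osteopontin mRNA by RT-PCR, 30 cycles (95/52/72 °C, 1 min each), ethidium bromide–stained agarose gels; repeated at least twice from at least two cDNA preparations.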"}, "[9]": {"tested_on": "MG-63", "assay": "Increase in osteopontin mRNA levels in human MG63 cells at 1 uM after 72 hrs by RT-PCR", "format": "functional, cell-based", "how_it_was_run": "as §3"}, "[10]": {"tested_on": "MC3T3-E1", "assay": "Increase in BMP2 expression in mouse MC3T3-E1 cells expressing pBMP2delta3 mutant at 1 uM after 4 hrs by luciferase method relative to control", "format": "functional, cell-based", "how_it_was_run": "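MC3T3-E1 cells transfected with BMP-2 promoter–luciferase constructs (full promoter or deletions), treated with 1 μm or vehicle for 4 h; Dual-Luciferase assay; means ± S.D.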"}, "[11]": {"tested_on": "Osteoblast", "assay": "Effect on serine proteinase inhibitor clade H1 gene expression in rat primary osteoblast cells assessed as expression ratio of treated to untreated control by microarray analysis", "format": "functional", "how_it_was_run": "as §1"}, "[12]": {"tested_on": "Osteoblast", "assay": "Effect on integrin alpha 2 gene expression in rat primary osteoblast cells assessed as expression ratio of treated to untreated control by microarray analysis", "format": "functional", "how_it_was_run": "as §1"}, "[13]": {"assay": "Effect on colony stimulating factor 2 gene expression in rat primary osteoblast cells assessed as expression ratio of treated to untreated control by microarray analysis", "format": "functional"}, "[14]": {"assay": "Reversal of induction of BMP2 expression in mouse MC3T3-E1 cells at 1 uM by Western blot in presence of short interfering ERalpha-RNA", "format": "functional, cell-based"}, "[15]": {"tested_on": "MDA-MB-231", "assay": "Enhancement of FOXO3a nuclear accumulation in human MDA-MB-231 cells transfected with dominant negative Akt mutant", "format": "functional, cell-based", "how_it_was_run": "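MDA-MB-231 cells transfected with vector, constitutively active Akt or dominant negative Akt, treated ± compound; analyzed by Western blotting and BMP-2 promoter luciferase activity.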"}, "[16]": {"tested_on": "Rattus norvegicus", "assay": "Increase in bone mineral density in ovariectomized Wistar rat dosed orally after 10 weeks", "format": "functional, organism-based", "how_it_was_run": "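Female Wistar rats sham-operated or ovariectomized, fed compound orally every 2 days at indicated doses; femur/tibia BMD by DEXA under ketamine (87 mg/kg)/xylazine (13 mg/kg) anesthesia and serum ALP measured 10 weeks after surgery; n = 8/group, means ± S.D.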"}, "[17]": {"tested_on": "Osteoblast", "assay": "Increase in bone morphogenetic protein 2 gene expression in rat primary osteoblast cells assessed as expression ratio of treated to untreated control by microarray analysis", "format": "functional", "how_it_was_run": "as §2"}, "[18]": {"tested_on": "Osteoblast", "assay": "Effect on vascular cell adhesion molecule 1 gene expression in rat primary osteoblast cells assessed as expression ratio of treated to untreated control by microarray analysis", "format": "functional", "how_it_was_run": "as §2"}, "[19]": {"tested_on": "MC3T3-E1", "assay": "Increase in proliferation of mouse MC3T3-E1 cells assessed as fraction of cells in S phase at 0.1 to 10 uM after 24 hr by flow cytometry", "format": "functional, cell-based"}, "[20]": {"tested_on": "MCF7", "assay": "Reduction in anchorage-independent colony formation of human MCF7 cells at 1 uM by soft agar colony forming assay", "format": "functional, cell-based", "how_it_was_run": "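Seeded in 0.35% noble agar in DMEM/10% FBS over a 0.7% agar bed. Colonies of at least 50 μm counted after 3 weeks under a dissecting microscope, six replicates per treatment. Three separate experiments.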"}, "[21]": {"assay": "Reversal of increase in pBMP2 expression in mouse MC3T3-E1 cells transfected with dominant-negative mutant Src expression vector at 1 uM by luciferase method", "format": "functional, cell-based", "how_it_was_run": "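BMP-2 promoter activity measured by dual-luciferase assay and expressed relative to the untreated vector control.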"}, "[22]": {"tested_on": "MDA-MB-231", "assay": "Antiproliferative activity against human MDA-MB-231 cells at 1 uM by flow cytometry", "format": "functional, cell-based", "how_it_was_run": "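Proliferation was measured by DNA flow cytometry. Incubations were run in triplicate across three separate experiments, and values are means ± S.D.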"}, "[23]": {"tested_on": "MC3T3-E1", "assay": "Increase in osteopontin levels in mouse MC3T3-E1 cells at 1 uM after 72 hrs by ELISA", "format": "functional, cell-based", "how_it_was_run": "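Cells treated with 1 μm for 72 h; osteocalcin or osteopontin in culture medium by sandwich ELISA, HRP-streptavidin/TMB, 450 nm; percent change versus untreated control.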"}, "[24]": {"tested_on": "Osteoblast", "assay": "Effect on procollagen 14alpha 1 gene expression in rat primary osteoblast cells assessed as expression ratio of treated to untreated control by microarray analysis", "format": "functional", "how_it_was_run": "as §1"}, "[25]": {"biological_target": "Alkaline phosphatase, germ cell type (Homo sapiens) (UniProt P10696)", "sequence (P10696 20-503 limits assumed)": "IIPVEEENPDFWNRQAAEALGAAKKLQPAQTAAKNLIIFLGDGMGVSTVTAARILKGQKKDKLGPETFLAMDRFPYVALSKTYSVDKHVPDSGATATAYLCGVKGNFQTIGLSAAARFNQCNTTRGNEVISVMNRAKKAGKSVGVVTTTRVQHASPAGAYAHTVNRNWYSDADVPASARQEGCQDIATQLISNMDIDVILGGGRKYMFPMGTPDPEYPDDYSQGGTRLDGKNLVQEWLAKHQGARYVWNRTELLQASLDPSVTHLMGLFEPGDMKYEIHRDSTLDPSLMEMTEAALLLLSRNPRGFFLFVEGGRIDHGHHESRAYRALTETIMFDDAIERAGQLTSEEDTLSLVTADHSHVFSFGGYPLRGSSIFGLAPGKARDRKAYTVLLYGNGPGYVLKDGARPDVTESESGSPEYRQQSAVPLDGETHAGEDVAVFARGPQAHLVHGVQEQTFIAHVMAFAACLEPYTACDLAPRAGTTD", "assay": "Increase in ALP activity in human MG63 cells at 0.1 to 10 uM after 7 days", "format": "cell-based", "conditions": "MG-63"}, "[26]": {"tested_on": "Osteoblast", "assay": "Effect on secreted acidic cysteine rich glycoprotein gene expression in rat primary osteoblast cells assessed as expression ratio of treated to untreated control by microarray analysis", "format": "functional", "how_it_was_run": "as §1"}}, "note": "Active and inactive are the calls of the source. The rule behind the calls is not given here.", "data": [{"smiles": "Oc1ccc(/C=C/c2cc(O)cc(O)c2)cc1", "note": "[RESVERATROL]", "values": [{"measurement": "Activity", "setting": "[1]", "result": "Active"}, {"measurement": "Activity", "setting": "[2]", "result": "inactive"}, {"measurement": "Activity", "setting": "[3]", "result": "Active"}, {"measurement": "Ratio", "setting": "[4]", "result": 0.64}, {"measurement": "Activity", "setting": "[5]", "result": "Active"}, {"measurement": "Ratio", "setting": "[6]", "result": 3.77}, {"measurement": "Activity", "setting": "[7]", "result": "Active"}, {"measurement": "Activity", "setting": "[8]", "result": "Active"}, {"measurement": "Activity", "setting": "[9]", "result": "Active"}, {"measurement": "Activity", "setting": "[10]", "result": "inactive"}, {"measurement": "Ratio", "setting": "[11]", "result": 2.82}, {"measurement": "Ratio", "setting": "[12]", "result": 2.24}, {"measurement": "Ratio", "setting": "[13]", "result": 0.35}, {"measurement": "Activity", "setting": "[14]", "result": "Active"}, {"measurement": "Activity", "setting": "[15]", "result": "Active"}, {"measurement": "Activity", "setting": "[16]", "result": "Dose-dependent effect"}, {"measurement": "Ratio", "setting": "[17]", "result": 12.75}, {"measurement": "Ratio", "setting": "[18]", "result": 0.46}, {"measurement": "Activity", "setting": "[19]", "result": "Active"}, {"measurement": "Activity", "setting": "[20]", "result": "Active"}, {"measurement": "Activity", "setting": "[21]", "result": "Active"}, {"measurement": "Activity", "setting": "[22]", "result": "Active"}, {"measurement": "Activity", "setting": "[23]", "result": "Active"}, {"measurement": "Ratio", "setting": "[24]", "result": 3.76}, {"measurement": "Activity", "setting": "[25]", "result": "Active"}, {"measurement": "Ratio", "setting": "[26]", "result": 1.6}]}]}
